By inhibition is commonly meant the share of the control response that was lost under treatment. A low value points to little suppression. Usually IC50 stands for the concentration at which inhibition is half-maximal. Read a low IC50 as greater potency in that assay. A word on the Ki: it is the dissociation constant of the complex between target and ligand, obtained from inhibition or displacement. Low values mean tighter binding, high ones weaker binding.

The target in one test is T1, Angiotensin-converting enzyme (Mus musculus) (UniProt P09470).
T1 sequence (whole entry): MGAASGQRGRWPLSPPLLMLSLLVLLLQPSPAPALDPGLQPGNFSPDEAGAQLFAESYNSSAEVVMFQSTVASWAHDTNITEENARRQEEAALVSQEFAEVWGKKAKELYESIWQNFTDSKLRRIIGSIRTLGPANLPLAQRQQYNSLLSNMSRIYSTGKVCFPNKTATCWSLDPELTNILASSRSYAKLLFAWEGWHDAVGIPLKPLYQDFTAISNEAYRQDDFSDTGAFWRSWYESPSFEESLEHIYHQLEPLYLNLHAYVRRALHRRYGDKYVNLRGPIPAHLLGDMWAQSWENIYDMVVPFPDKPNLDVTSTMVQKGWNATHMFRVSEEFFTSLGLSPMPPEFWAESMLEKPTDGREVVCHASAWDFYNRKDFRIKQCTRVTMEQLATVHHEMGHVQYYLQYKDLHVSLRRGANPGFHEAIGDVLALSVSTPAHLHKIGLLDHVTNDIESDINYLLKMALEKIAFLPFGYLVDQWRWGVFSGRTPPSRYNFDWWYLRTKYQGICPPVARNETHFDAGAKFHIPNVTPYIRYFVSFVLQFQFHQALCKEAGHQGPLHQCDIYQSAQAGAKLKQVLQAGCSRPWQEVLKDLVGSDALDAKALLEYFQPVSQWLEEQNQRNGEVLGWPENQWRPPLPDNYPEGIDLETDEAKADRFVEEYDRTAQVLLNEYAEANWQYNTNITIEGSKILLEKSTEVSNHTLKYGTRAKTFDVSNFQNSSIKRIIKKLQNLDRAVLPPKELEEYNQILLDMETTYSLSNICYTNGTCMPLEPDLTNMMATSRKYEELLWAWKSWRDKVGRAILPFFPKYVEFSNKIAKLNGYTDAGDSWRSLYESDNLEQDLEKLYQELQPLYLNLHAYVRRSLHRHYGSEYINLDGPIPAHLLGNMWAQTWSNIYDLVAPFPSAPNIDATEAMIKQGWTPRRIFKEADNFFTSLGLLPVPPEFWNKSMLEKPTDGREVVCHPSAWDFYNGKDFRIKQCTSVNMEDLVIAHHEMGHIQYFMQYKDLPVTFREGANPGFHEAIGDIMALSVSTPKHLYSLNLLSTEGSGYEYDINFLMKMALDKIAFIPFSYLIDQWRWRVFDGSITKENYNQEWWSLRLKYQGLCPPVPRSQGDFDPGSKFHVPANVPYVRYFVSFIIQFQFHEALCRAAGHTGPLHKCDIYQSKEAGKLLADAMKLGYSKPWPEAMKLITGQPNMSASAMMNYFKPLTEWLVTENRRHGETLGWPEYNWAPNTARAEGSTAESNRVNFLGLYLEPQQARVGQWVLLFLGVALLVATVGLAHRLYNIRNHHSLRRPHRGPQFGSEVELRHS
In words: In vivo inhibition of lung Angiotensin Converting Enzyme (ACE) in mouse at a dose of 2.6*10e-5 mol/kg after 60 min oral administration. The test is classed as functional, organism-based. Summed up: (§1)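 Prescreen in mice: single oral dose of 2.6 X 10-5 mol/kg of prodrug (thioacetyl and benzyl ester protected, tested as stereoisomer mixtures). Inhibition of binding of a tritiated ACE probe to lung measured 20 and 60 min after dosing. Mean ± SEM of three experiments, three mice each.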
`CC(=O)Oc1ccc(C[C@H](NC(=O)C(CSC(C)=O)C(C)c2ccccc2)C(=O)OCc2ccccc2)cc1` (stereo partly drawn) showed an inhibition of 28%.
On the same count and under the same terms, then `CCCC[C@H](NC(=O)C(CSC(C)=O)C(C)c1ccccc1)C(=O)OCc1ccccc1` (stereo partly drawn), with 41%.
Compound `CC(=O)SCC(C(=O)N[C@@H](Cc1ccc(O)cc1)C(=O)OCc1ccccc1)C(C)c1ccccc1` (stereo partly drawn) returned an inhibition of 7%.
Consider `COc1ccc(C(C)C(CSC(C)=O)C(=O)N[C@@H](Cc2ccc(OC(C)=O)cc2)C(=O)OCc2ccccc2)cc1` (stereo partly drawn), for which the inhibition came out at 33%.

For a further test, the target named is T2, Angiotensin-converting enzyme (Mus musculus, UniProt P09470).
T2 sequence (P09470 whole entry): T1 sequence (whole entry)
Put plainly: Inhibitory potency against angiotensin converting enzyme by displacement of [3H]trandolaprilate binding in mouse lung. A general note: In a radioligand displacement assay an active substance lowers the binding of a labelled ligand.
As to `COc1ccc(C(C)C(CS)C(=O)NC(Cc2ccc(O)cc2)C(=O)O)cc1` (stereo not drawn), the concentration for half-maximal inhibition (IC50) stood at 3.6 nM.
On the same count and under the same terms, then `CC(C)CC(NC(=O)C(CS)C(C)c1ccccc1)C(=O)O` (stereo not drawn), with 19 nM.
As to `C[C@H](c1ccccc1)[C@@H](CS)C(=O)N[C@@H](Cc1ccccc1)C(=O)O`, affinity was put at a Ki of 10 nM.
On to `C[C@H](NC(=O)[C@H](CS)[C@@H](C)c1ccccc1)C(=O)O` (stereo in doubt; 44b), for which the inhibitory constant (Ki) stood at 16 nM.
`CC(NC(=O)C(CS)C(C)c1ccc(F)c(F)c1)C(=O)O` (stereo not drawn) showed a half-inhibitory concentration (IC50) of 5 nM.
Consider `C[C@H](NC(=O)[C@H](CS)[C@@H](C)c1ccccc1)C(=O)O` (stereo in doubt; 44d), for which the Ki worked out at 95 nM.
Same read-out and setting: then `C[C@@H](c1ccccc1)[C@@H](CS)C(=O)N[C@@H](Cc1ccccc1)C(=O)O` (stereo in doubt; 48c), with 1.9 nM.
`CC(c1ccc(N)cc1)C(CS)C(=O)NC(Cc1ccc(O)cc1)C(=O)O` (stereo not drawn) had a concentration for half-maximal inhibition (IC50) of 12 nM.
The same measure, in the same setting: the result for `CC(c1ccc(F)c(F)c1)C(CS)C(=O)NC(Cc1ccc(O)cc1)C(=O)O` (stereo not drawn) reads 4.5 nM.
Same read-out and setting: then `CC(NC(=O)C(CS)C(C)c1ccc2c(c1)OCO2)C(=O)O` (stereo not drawn), with 9.5 nM; and `CCC(NC(=O)C(CS)C(C)c1ccccc1)C(=O)O` (stereo not drawn), with 5.4 nM.
The same measure, in the same setting: then `CC(c1ccccc1)C(CS)C(=O)N[C@@H](C)C(=O)O` (stereo partly drawn), with 20 nM.
As for `CC(C)C(NC(=O)C(CS)C(C)c1ccccc1)C(=O)O` (stereo not drawn), the IC50 is 100 nM.
Still for that read-out and setting: the result for `CC(c1ccc(O)cc1)C(CS)C(=O)NC(Cc1ccc(O)cc1)C(=O)O` (stereo not drawn) reads 7.9 nM.
On the same count and under the same terms, the result for `CC(c1ccccc1)C(CS)C(=O)NCC(=O)O` (stereo not drawn) reads 32 nM.
`C[C@H](NC(=O)[C@H](CS)[C@@H](C)c1ccccc1)C(=O)O` (stereo in doubt; 44c): the inhibitory constant (Ki) turned out to be 4.5 nM.
`CC(c1ccccc1)C(CS)C(=O)NC(COCc1ccccc1)C(=O)O` (stereo not drawn) gave an IC50 of 43 nM.
Still for that read-out and setting: then `CCCCC(NC(=O)C(CS)C(C)c1ccccc1)C(=O)O` (stereo not drawn), with 7 nM; and `Cc1ccccc1C(C)C(CS)C(=O)NC(Cc1ccc(O)cc1)C(=O)O` (stereo not drawn), with 210 nM.
The compound `C[C@@H](c1ccccc1)[C@@H](CS)C(=O)N[C@@H](Cc1ccccc1)C(=O)O` (stereo in doubt; 48b) had a Ki of 15 nM.
On to `CC(NC(=O)C(CS)C(C)c1ccc(F)cc1)C(=O)O` (stereo not drawn), for which the half-maximal inhibitory concentration (IC50) was 10 nM.
In turn, `C[C@@H](c1ccccc1)[C@@H](CS)C(=O)N[C@@H](Cc1ccccc1)C(=O)O` (stereo in doubt; 48a) registered an inhibition constant Ki of 26 nM.
On to `CCCC(NC(=O)C(CS)C(C)c1ccccc1)C(=O)O` (stereo not drawn), for which the IC50 was 4 nM.
On to `CC(c1ccccc1)C(CS)C(=O)NC(Cc1ccc(O)cc1)C(=O)O` (stereo not drawn), for which the IC50 turned out to be 4.3 nM.
`C[C@H](NC(=O)[C@H](CS)[C@@H](C)c1ccccc1)C(=O)O` (stereo in doubt; 44a) gave an inhibition constant Ki of 80 nM.
In turn, `O=C(NC(Cc1ccc(O)cc1)C(=O)O)C(CS)Cc1ccccc1` (stereo not drawn) returned an IC50 of 25 nM.
The same measure, in the same setting: the result for `CC(c1ccc(F)cc1)C(CS)C(=O)NC(Cc1ccc(O)cc1)C(=O)O` (stereo not drawn) reads 6.9 nM; that for `COc1cc(C(C)C(CS)C(=O)NC(Cc2ccc(O)cc2)C(=O)O)ccc1O` (stereo not drawn), 14 nM; that for `CCC(c1ccccc1)C(CS)C(=O)NC(Cc1ccc(O)cc1)C(=O)O` (stereo not drawn), 110 nM.
The same measure, in the same setting: the result for `COc1ccc(C(C)C(CS)C(=O)NC(Cc2ccc(O)cc2)C(=O)O)cc1OC` (stereo not drawn) reads 4 nM.

For a further test, the target named is T1, Angiotensin-converting enzyme (Mus musculus). In words: Inhibition of lung Angiotensin Converting Enzyme (ACE) in mouse at a dose of 2.6*10e-5 mol/kg after 20 min oral administration. The procedure, abridged: as §1
As to `CC(=O)Oc1ccc(C[C@H](NC(=O)C(CSC(C)=O)C(C)c2ccccc2)C(=O)OCc2ccccc2)cc1` (stereo partly drawn), the inhibition was found to be 25%.
The same measure, in the same setting: the result for `CCCC[C@H](NC(=O)C(CSC(C)=O)C(C)c1ccccc1)C(=O)OCc1ccccc1` (stereo partly drawn) reads 34%.
The same measure, in the same setting: then `CC(=O)SCC(C(=O)N[C@@H](Cc1ccc(O)cc1)C(=O)OCc1ccccc1)C(C)c1ccccc1` (stereo partly drawn), with 20%; and `COc1ccc(C(C)C(CSC(C)=O)C(=O)N[C@@H](Cc2ccc(OC(C)=O)cc2)C(=O)OCc2ccccc2)cc1` (stereo partly drawn), with 14%.

For the origin of these results see ChEMBL document CHEMBL1127630, “New dual inhibitors of neutral endopeptidase and angiotensin-converting enzyme: rational design, bioavailability, and pharmacological responses in experimental hypertension” (J Med Chem, 1994).
